How the values were obtained:
Type in all cases: functional
Settings in all cases: read-out: DIZ
Micrococcus luteus = test: Antibacterial activity against Micrococcus luteus at 12 ug/well after 24 hrs by agar well diffusion method
Procedure, shortened: (§1)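 Colonies subcultured from nutrient agar into nutrient broth, grown 37 °C for 18 h, then inoculated onto Mueller-Hinton agar plates (four plates). Wells cut with sterile 5 mm glass tube; […] of 100 µg/ml DMSO solution added per well; incubated 37 °C for 24 h before reading inhibition. Data from duplicate or triplicate experiments.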

Pseudomonas aeruginosa = test: Antibacterial activity against Pseudomonas aeruginosa at 12 ug/well after 24 hrs by agar well diffusion method; procedure, shortened: as §1
Bacillus subtilis = test: Antibacterial activity against Bacillus subtilis at 12 ug/well after 24 hrs by agar well diffusion method; procedure, shortened: as §1
Salmonella enterica = test: Antibacterial activity against Salmonella enterica at 12 ug/well after 24 hrs by agar well diffusion method; procedure, shortened: as §1

Structure (SMILES) | zone of inhibition at 12 µg/disc (Micrococcus luteus) [mm] | zone of inhibition at 12 µg/disc (Pseudomonas aeruginosa) [mm] | zone of inhibition at 12 µg/disc (Bacillus subtilis) [mm] | zone of inhibition at 12 µg/disc (Salmonella enterica) [mm]
NC1=C(C(=O)c2c[nH]c3ccccc23)C(c2ccc(C3C(C(=O)c4c[nH]c5ccccc45)=C(N)Oc4ccc5ccccc5c43)cc2)c2c(ccc3ccccc23)O1 (centres undefined) | 7 |  |  | 
CC[C@H]1OC(=O)[C@H](C)[C@@H](O[C@H]2C[C@@](C)(OC)[C@@H](O)[C@H](C)O2)[C@H](C)[C@@H](O[C@@H]2O[C@H](C)C[C@H](N(C)C)[C@H]2O)[C@](C)(O)C[C@@H](C)C(=O)[C@H](C)[C@@H](O)[C@]1(C)O [ERYTHROMYCIN] | 10 | 10 | 12 | 8
NC1=C(C(=O)c2c[nH]c3ccc(Br)cc23)C(c2ccc(C3C(C(=O)c4c[nH]c5ccc(Br)cc45)=C(N)Oc4ccc5ccccc5c43)cc2)c2c(ccc3ccccc23)O1 (centres undefined) | 30 |  | 6 | 
NC1=C(C(=O)c2c[nH]c3ccc(Br)cc23)C(c2cccnc2)c2c(ccc3ccccc23)O1 (centres undefined) | 11 |  |  | 6
NC1=C(C(=O)c2c[nH]c3ccccc23)C(c2ccc(F)cc2)c2c(ccc3ccccc23)O1 (centres undefined) | 30 |  | 11 | 6
NC1=C(C(=O)c2c[nH]c3ccccc23)C(c2cccc([N+](=O)[O-])c2)c2c(ccc3ccccc23)O1 (centres undefined) | 29 |  | 8 | 
NC1=C(C(=O)c2c[nH]c3ccccc23)C(c2ccc(Br)cc2)c2c(ccc3ccccc23)O1 (centres undefined) | 10 |  |  | 
NC1=C(C(=O)c2c[nH]c3ccccc23)C(c2ccc(Cl)cc2)c2c(ccc3ccccc23)O1 (centres undefined) | 8 |  |  | 17
NC1=C(C(=O)c2c[nH]c3ccc(Br)cc23)C(c2ccc(Cl)cc2)c2c(ccc3ccccc23)O1 (centres undefined) | 45 |  | 6 | 
NC1=C(C(=O)c2c[nH]c3ccc(Br)cc23)C(c2ccc(Cl)cc2Cl)c2c(ccc3ccccc23)O1 (centres undefined) | 30 |  |  | 
COc1cccc(C2C(C(=O)c3c[nH]c4ccccc34)=C(N)Oc3ccc4ccccc4c32)c1 (centres undefined) | 35 | 17 |  | 
Cc1[nH]c2ccccc2c1C(=O)C1=C(N)Oc2ccc3ccccc3c2C1c1ccc(Cl)cc1Cl (centres undefined) | 50 | 15 |  | 15
CN(C)[C@@H]1C(O)=C(C(N)=O)C(=O)[C@@]2(O)C(O)=C3C(=O)c4c(O)cccc4[C@@](C)(O)[C@H]3C[C@@H]12 [TETRACYCLINE] | 16 | 18 | 14 | 7

From ChEMBL document CHEMBL2069266, “An expeditious regioselective synthesis of novel bioactive indole-substituted chromene derivatives via one-pot three-component reaction” (2012)
